In brackets after ≈: the same amount, converted by molar mass. Activity calls are given as the source filed them. The rule behind the calls is not given here.
Experiments:
[1] = biological target: Sodium-dependent serotonin transporter (Homo sapiens) (UniProt P31645); assay: Binding affinity to human 5-HT transporter by radioligand binding assay
Summary of the method: (§1)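 CEREP panel binding measured by displacement of an antagonist radioligand.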

Homo sapiens = species on record: Homo sapiens; assay: Binding affinity to sodium channel site 2 (unknown origin) by radioligand binding assay; summary of the method: as §1
[2] = biological target: Muscarinic acetylcholine receptor M1 (Homo sapiens) (UniProt P11229); assay: Binding affinity to human muscarinic M1 receptor by radioligand binding assay; summary of the method: as §1
[3] = biological target: Sodium-dependent dopamine transporter (Homo sapiens) (UniProt Q01959); assay: Binding affinity to human dopamine transporter by radioligand binding assay; summary of the method: as §1
[4] = biological target: Angiopoietin-1 receptor (Homo sapiens) (UniProt Q02763); assay: Inhibition of Tie2 (unknown origin)
[5] = biological target: Serine/threonine-protein kinase TAO2 (Homo sapiens) (UniProt Q9UL54); assay: Inhibition of TAOK2 (unknown origin)
[6] = biological target: Proto-oncogene tyrosine-protein kinase Src (Homo sapiens) (UniProt P12931); assay: Inhibition of SRC (unknown origin)
[7] = biological target: Protein kinase C beta type (Homo sapiens) (UniProt P05771); assay: Inhibition of PRKCB2 (unknown origin)
[8] = biological target: Serine/threonine-protein kinase pim-2 (Homo sapiens) (UniProt Q9P1W9); assay: Inhibition of PIM2 (unknown origin)
[9] = biological target: Hepatocyte growth factor receptor (Homo sapiens) (UniProt P08581); assay: Inhibition of cMet (unknown origin)
[10] = biological target: MAP kinase p38 (Homo sapiens) (UniProt O15264+Q15759+Q16539+P53778); assay: Inhibition of p38 (unknown origin); type: protein assay
[11] = biological target: Mitogen-activated protein kinase kinase kinase kinase 4 (Homo sapiens) (UniProt O95819); assay: Inhibition of MAP4K4 (unknown origin)
[12] = biological target: Vascular endothelial growth factor receptor 2 (Homo sapiens) (UniProt P35968); assay: Inhibition of KDR (unknown origin)
[13] = biological target: Glycogen synthase kinase-3 beta (Homo sapiens) (UniProt P49841); assay: Inhibition of GSK3B (unknown origin)
[14] = biological target: Casein kinase II subunit alpha' (Homo sapiens) (UniProt P19784); assay: Inhibition of CSNK2A2 (unknown origin)
[15] = biological target: Serine/threonine-protein kinase Chk1 (Homo sapiens) (UniProt O14757); assay: Inhibition of CHEK1 (unknown origin)
[16] = biological target: Serine/threonine-protein kinase Chk2 (Homo sapiens) (UniProt O96017); assay: Inhibition of CHEK2 (unknown origin)
[17] = biological target: Tyrosine-protein kinase BTK (Homo sapiens) (UniProt Q06187); assay: Inhibition of BTK (unknown origin)
[18] = Kinetic solubility of the compound at pH 7.4; type: physicochemical; settings: buffer, read-out: Kinetic_solubility
[19] = Passive permeability from apical to basolateral side of dog RRCK cells; type: ADME, cell-based, Canis lupus familiaris, MDCKII-LE; settings: MDCK, read-out: permeability
[20] = Intrinsic clearance in human liver microsomes; type: ADME, Microsome; settings: read-out: CLH
Pyruvate kinase PKM [21] = biological target: T1, Pyruvate kinase PKM (Homo sapiens, UniProt P14618); assay: Activation of human PKM2 assessed as production of ATP at infinite concentration after 10 mins by lactate dehydrogenase-coupled enzyme assay relative to FBP
Summary of the method: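 Coupled to lactate dehydrogenase, NADH loss read as the drop in absorbance at 340 nm. Reaction: 2nM human PKM2 (cleaved N-term his, 1-531), 2 mM PEP, 0.35 mM NADH, 4 units/mL LDH in 50 mM Tris pH 7.5 with KCl and 5 mM MgCl2. Compound preincubated 10 minutes at 32 °C, then 0.5mM ADP starts the reaction. Duplicates; 10-point curves; asymptote max = % activation at infinite concentration.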

SNU-182 = assay: Antiproliferative activity against human SNU182 cells at 10 uM after 5 days; type: functional, cell-based
Summary of the method: (§2)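 Cells plated in Optimem-GlutaMax medium and cultured overnight before exposure to 10 µM compound. Viability measured with CytoTox-Glo after 5 days of treatment.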

SNU-449 = assay: Antiproliferative activity against human SNU449 cells at 10 uM after 5 days; type: functional, cell-based; summary of the method: as §2
Pyruvate kinase PKM [22] = biological target: T1, Pyruvate kinase PKM; assay: Activation of PKM2 in human Snu182 cells assessed as extracellular acidification rate at 10 uM after 18 hrs; type: cell-based
Summary of the method: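 Snu182 cells seeded at 12k/well in RPMI with 10% FBS and 2 mM glutamine, cultured overnight, then given 10 µM compound for 18 h at 37°C, 5% CO2. Medium switched to XF DMEM with 5 mM glucose plus 10 µM compound; OCR and ECAR measured on a Seahorse XF96 analyzer.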

[23] = biological target: Histamine H1 receptor (Homo sapiens) (UniProt P35367); assay: Binding affinity to human histamine H1 receptor by radioligand binding assay; summary of the method: as §1
[24] = biological target: Sodium-dependent noradrenaline transporter (Homo sapiens) (UniProt P23975); assay: Binding affinity to human norepinephrine transporter by radioligand binding assay; summary of the method: as §1
HuH-1 (human) = assay: Antiproliferative activity against human HuH1 cells at 10 uM after 5 days

T1 sequence (P14618 2-531 limits assumed): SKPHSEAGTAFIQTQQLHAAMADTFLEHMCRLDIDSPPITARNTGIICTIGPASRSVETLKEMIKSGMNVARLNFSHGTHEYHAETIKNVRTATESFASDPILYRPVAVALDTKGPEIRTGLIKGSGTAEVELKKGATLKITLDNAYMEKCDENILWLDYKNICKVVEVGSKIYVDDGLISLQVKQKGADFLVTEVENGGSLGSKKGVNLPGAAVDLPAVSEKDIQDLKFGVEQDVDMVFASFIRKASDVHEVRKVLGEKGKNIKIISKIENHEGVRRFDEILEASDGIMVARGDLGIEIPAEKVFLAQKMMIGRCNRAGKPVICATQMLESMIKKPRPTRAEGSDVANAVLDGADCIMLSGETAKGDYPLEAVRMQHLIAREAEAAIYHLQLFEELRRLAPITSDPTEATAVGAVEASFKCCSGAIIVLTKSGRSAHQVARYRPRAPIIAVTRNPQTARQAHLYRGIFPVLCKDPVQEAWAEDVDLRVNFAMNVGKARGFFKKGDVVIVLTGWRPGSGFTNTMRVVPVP
Hepatocyte growth factor receptor (Homo sapiens), sequence (P08581 whole entry): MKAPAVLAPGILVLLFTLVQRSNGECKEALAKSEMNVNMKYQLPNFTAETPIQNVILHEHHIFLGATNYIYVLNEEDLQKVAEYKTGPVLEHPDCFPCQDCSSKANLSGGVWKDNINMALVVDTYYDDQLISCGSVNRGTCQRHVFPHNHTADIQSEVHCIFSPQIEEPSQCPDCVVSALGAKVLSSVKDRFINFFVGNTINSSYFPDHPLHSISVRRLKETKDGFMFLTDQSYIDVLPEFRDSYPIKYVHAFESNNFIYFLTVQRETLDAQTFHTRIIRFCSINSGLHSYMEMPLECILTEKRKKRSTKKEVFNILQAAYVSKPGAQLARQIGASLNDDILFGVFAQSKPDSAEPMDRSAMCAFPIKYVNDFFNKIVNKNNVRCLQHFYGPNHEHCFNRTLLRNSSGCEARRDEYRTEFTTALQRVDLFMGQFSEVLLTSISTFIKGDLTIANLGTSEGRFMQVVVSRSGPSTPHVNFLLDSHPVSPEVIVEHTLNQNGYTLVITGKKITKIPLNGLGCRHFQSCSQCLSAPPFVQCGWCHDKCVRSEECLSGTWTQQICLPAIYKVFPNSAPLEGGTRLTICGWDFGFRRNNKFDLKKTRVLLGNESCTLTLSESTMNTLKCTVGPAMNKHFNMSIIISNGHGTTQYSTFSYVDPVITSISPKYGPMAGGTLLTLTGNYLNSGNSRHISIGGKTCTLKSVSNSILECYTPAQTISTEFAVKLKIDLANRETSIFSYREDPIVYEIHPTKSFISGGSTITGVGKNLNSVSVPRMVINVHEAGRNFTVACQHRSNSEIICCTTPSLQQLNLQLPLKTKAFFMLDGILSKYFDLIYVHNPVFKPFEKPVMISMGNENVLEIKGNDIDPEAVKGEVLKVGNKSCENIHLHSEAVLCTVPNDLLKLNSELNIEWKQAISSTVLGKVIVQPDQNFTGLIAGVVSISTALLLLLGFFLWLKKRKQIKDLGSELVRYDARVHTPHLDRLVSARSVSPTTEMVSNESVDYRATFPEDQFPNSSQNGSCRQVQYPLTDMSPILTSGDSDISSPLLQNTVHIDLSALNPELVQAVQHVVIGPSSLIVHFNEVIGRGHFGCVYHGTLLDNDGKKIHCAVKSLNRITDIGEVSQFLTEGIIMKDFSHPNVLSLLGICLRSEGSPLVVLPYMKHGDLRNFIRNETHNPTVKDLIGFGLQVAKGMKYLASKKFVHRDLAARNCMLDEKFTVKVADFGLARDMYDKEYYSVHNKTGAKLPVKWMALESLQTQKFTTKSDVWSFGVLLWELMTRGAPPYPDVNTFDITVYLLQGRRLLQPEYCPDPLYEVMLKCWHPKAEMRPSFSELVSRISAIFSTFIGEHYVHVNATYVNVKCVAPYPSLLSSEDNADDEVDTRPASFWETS
Sodium-dependent dopamine transporter (Homo sapiens), sequence (Q01959 whole entry): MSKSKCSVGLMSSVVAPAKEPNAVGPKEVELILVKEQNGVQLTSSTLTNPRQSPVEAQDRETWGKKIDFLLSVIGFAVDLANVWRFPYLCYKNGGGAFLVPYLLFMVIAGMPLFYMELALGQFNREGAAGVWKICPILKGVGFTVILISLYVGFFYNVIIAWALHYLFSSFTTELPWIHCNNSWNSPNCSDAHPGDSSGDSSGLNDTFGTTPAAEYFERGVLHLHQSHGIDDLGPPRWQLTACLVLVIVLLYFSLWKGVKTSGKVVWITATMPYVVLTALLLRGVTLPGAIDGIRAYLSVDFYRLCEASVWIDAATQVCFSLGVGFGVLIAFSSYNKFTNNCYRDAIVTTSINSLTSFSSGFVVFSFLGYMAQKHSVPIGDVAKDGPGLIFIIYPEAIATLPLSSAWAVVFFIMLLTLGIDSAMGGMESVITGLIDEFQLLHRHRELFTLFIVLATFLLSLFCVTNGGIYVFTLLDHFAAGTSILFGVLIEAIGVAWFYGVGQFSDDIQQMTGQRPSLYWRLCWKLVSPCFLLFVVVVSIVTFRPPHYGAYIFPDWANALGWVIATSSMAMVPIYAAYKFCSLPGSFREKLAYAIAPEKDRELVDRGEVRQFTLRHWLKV
Serine/threonine-protein kinase Chk1 (Homo sapiens), sequence (O14757 whole entry): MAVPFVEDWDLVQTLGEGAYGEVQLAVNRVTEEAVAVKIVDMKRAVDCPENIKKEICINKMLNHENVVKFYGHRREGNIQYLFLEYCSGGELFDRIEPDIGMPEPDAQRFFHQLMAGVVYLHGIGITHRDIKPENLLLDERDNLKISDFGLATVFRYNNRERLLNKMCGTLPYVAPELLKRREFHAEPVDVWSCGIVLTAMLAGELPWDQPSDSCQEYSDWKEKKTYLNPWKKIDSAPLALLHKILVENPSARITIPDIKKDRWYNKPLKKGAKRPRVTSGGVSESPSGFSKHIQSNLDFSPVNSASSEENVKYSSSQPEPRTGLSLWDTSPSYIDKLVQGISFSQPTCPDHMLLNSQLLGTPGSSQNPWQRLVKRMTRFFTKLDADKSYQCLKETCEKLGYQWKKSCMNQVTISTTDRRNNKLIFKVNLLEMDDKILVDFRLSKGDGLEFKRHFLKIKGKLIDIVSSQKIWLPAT
Angiopoietin-1 receptor (Homo sapiens), sequence (Q02763 whole entry): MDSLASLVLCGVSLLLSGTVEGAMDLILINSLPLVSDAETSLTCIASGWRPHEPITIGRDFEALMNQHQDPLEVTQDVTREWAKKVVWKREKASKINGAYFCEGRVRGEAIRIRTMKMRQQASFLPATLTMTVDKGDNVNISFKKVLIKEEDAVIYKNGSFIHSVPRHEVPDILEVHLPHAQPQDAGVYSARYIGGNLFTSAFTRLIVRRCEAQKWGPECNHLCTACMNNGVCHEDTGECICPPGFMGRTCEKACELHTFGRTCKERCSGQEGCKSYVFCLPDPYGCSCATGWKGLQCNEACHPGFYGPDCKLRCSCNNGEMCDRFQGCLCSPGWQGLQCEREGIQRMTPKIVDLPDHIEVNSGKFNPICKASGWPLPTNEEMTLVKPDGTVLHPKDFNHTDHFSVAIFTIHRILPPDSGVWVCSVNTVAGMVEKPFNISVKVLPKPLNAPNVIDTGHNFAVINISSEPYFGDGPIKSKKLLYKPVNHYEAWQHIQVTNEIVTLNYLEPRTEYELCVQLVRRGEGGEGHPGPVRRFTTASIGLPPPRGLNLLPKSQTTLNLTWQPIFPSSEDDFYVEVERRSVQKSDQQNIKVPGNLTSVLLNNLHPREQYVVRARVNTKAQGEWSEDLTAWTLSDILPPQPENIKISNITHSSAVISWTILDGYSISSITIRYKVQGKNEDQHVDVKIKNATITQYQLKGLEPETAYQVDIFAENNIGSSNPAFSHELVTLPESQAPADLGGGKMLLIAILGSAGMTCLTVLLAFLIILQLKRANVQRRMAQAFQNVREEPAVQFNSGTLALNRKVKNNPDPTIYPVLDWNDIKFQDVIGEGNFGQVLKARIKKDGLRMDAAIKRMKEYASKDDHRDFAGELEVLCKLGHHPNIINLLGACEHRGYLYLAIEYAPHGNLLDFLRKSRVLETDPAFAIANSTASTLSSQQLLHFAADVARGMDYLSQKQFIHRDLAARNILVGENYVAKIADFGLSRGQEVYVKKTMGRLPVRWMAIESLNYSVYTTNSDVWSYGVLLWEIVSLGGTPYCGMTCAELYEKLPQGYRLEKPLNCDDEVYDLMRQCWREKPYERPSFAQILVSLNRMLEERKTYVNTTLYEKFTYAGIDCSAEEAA
Sodium-dependent noradrenaline transporter (Homo sapiens), sequence (P23975 whole entry): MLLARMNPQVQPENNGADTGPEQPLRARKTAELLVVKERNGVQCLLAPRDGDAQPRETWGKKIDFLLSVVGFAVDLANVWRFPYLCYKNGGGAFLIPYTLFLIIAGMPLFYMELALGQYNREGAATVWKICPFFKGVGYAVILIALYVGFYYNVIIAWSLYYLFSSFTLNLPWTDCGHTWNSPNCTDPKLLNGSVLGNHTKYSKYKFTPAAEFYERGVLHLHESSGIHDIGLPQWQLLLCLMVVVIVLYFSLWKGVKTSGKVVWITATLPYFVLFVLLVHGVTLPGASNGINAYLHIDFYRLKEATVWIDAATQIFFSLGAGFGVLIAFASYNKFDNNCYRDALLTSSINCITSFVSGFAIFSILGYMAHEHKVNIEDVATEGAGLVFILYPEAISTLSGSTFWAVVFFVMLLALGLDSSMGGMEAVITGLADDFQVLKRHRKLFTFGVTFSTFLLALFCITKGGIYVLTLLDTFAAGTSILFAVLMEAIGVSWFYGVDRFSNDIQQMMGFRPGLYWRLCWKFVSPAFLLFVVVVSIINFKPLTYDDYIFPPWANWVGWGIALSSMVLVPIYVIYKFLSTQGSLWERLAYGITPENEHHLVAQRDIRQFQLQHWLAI
Serine/threonine-protein kinase pim-2 (Homo sapiens), sequence (Q9P1W9 whole entry, looked up): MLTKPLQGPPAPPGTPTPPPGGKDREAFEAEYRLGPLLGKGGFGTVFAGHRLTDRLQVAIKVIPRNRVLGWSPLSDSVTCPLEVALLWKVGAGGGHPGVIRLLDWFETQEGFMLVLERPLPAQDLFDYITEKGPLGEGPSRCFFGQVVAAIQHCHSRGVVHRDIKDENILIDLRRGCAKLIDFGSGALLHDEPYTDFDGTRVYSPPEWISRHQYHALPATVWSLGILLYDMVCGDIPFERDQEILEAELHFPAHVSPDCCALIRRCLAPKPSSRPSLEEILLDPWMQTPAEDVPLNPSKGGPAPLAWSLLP

Cc1cccc2nc(Cn3cnc4ccccc43)cc(=O)n12
Activity [1]: inactive
Activity (Homo sapiens): inactive
Activity [2]: inactive
Activity [3]: inactive
inhibition [4]: inactive
inhibition [5]: inactive
inhibition [6]: inactive
inhibition [7]: inactive
inhibition [8]: inactive
inhibition [9]: inactive
inhibition [10]: inactive
inhibition [11]: inactive
inhibition [12]: inactive
inhibition [13]: inactive
inhibition [14]: inactive
inhibition [15]: inactive
inhibition [16]: inactive
inhibition [17]: inactive
solubility kinetic [18]: 178 µM (≈ 51.7 µg/mL)
Papp A→B [19]: 20.5 ×10⁻⁶ cm/s
microsomal CLint [20]: < 8 µL/min/mg
max activation (Pyruvate kinase PKM [21]): 198%
Activity (SNU-182): inactive
Activity (SNU-449): inactive
Activity (Pyruvate kinase PKM [22]): 109%
Activity [23]: inactive
Activity [24]: inactive
Activity (HuH-1 (human)): inactive
